In ChEMBL document CHEMBL4725369, “Multicomponent Synthesis, Binding Mode, and Structure-Activity Relationship of Selective Histone Deacetylase 6 (HDAC6) Inhibitors with Bifurcated Capping Groups” (J Med Chem, 2020):
Activity calls are given as the source filed them. The calls are words filed in the database; no cut-off is given here.

What was measured:
[1] = biological target: Class 1 histone deacetylase (Homo sapiens) (UniProt Q13547+O15379+Q92769+Q9BY41); assay: Inhibition of class-1 HDAC in human HL60 cells assessed as induction of histone H3 acetylation at 2.5 to 5 uM incubated for 24 hrs by immunoblot analysis; type: cell-based; details: HL-60, dose microM 2.5-5, time […]
Histone deacetylase 2 = Histone deacetylase 2 (Homo sapiens, UniProt Q92769); assay: Inhibition of human recombinant HDAC2 using ZMAL (Z-Lys(Ac)-AMC) fluorogenic substrate incubated for 90 mins by fluorescence based assay
How it was run: (§1)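 Enzyme was incubated with compound and ZMAL substrate (21.43 μM stock in assay buffer) for 90 min at 37 °C. Trypsin development followed for 30 min at 37 °C, then fluorescence at ex 355/em 460 nm. Duplicates, at least two independent experiments.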

Histone deacetylase 4 = Histone deacetylase 4 (Homo sapiens, UniProt P56524); assay: Inhibition of human recombinant HDAC4 using Boc-Lys-(epsilon-Tfa)-AMC fluorogenic substrate incubated for 90 mins by fluorescence based assay
How it was run: (§2)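 Human recombinant HDAC4 or HDAC8, 20 ng per well, in Tris-HCl pH 8.0 buffer with 1 mg/mL BSA. Enzyme was preincubated 5 min with inhibitor, then started with Boc-Lys(ε-Tfa)-AMC, 100 μM for HDAC4 or 60 μM for HDAC8. […] Fluorescence ex 355/em 460 nm was read 15 min later.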

MOLT-4 = assay: Cytotoxicity in human MOLT-4 cells assessed as reduction in cell viability incubated for 72 hrs by cell-Titer-Glo luminescent cell viability assay; type: cell-based; details: MOLT-4, 72 h
How it was run: (§3)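 Cells were exposed in 384-well format to a digitally dispensed concentration series of 1–50 μM. Viability was read by CellTiter-Glo luminescence after 72 h. Data were normalized to controls, and IC50 came from nonlinear regression of a sigmoid dose curve. K562 was maintained in RPMI 1640 with 10% FCS at 37 °C and 5% CO2. MOLT-4 was maintained in RPMI 1640 with 20% FCS.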

[2] = Intrinsic clearance in mouse liver microsomes; type: ADME, Microsome
HL-60 [3] = assay: Induction of apoptosis in human HL-60 cells at 2.5 to 5 uM incubated for 24 hrs by Annexin V and PI staining based FACS analysis; type: cell-based; details: hl-60, 24 h, dose 2.5-5 µM
How it was run: (§4)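 HL60 cells in RPMI 1640 with 10% FCS at 37°C, 5% CO2. Cells were exposed to test compound at 2.5 or 5 μM, alone or combined with bortezomib, for 24 h. Annexin V/propidium iodide staining was read by FACS; n=3, with paired two-tailed Student's t-test.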

K562 = assay: Cytotoxicity in human K562 cells assessed as reduction in cell viability incubated for 72 hrs by cell-Titer-Glo luminescent cell viability assay; type: cell-based; details: K562, 72 h; how it was run: as §3
Jurkat = assay: Cytotoxicity in human Jurkat cells assessed as reduction in cell viability incubated for 72 hrs by cell-Titer-Glo luminescent cell viability assay; type: cell-based
How it was run: (§5)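 Leukaemia lines kept in RPMI 1640 with 20% FCS (SUP-B15 in McCoy's 5A with 20% FCS). Compound dispensed digitally at increasing concentrations from 1 μM to 50 μM. Viability read by CellTiter-Glo luminescence after 72 h. Raw data were normalized to controls and IC50 was fitted by sigmoid nonlinear regression.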

SUP-B15 = assay: Cytotoxicity in human SUP-B15 cells assessed as reduction in cell viability incubated for 72 hrs by cell-Titer-Glo luminescent cell viability assay; type: cell-based; details: SUP-B15, 72 h; how it was run: as §5
Histone deacetylase 1 = Histone deacetylase 1 (Homo sapiens, UniProt Q13547); assay: Inhibition of human recombinant HDAC1 using ZMAL (Z-Lys(Ac)-AMC) fluorogenic substrate incubated for 90 mins by fluorescence based assay
[4] = biological target: T1, Protein deacetylase HDAC6 (Homo sapiens) (UniProt Q9UBN7); assay: Inhibition of HDAC6 in human HL60 cells assessed as induction of alpha-tubulin acetylation at 2.5 to 5 uM incubated for 24 hrs by immunoblot analysis; type: cell-based; details: HL-60, dose microM 2.5-5, time […]
T1 sequence (whole entry): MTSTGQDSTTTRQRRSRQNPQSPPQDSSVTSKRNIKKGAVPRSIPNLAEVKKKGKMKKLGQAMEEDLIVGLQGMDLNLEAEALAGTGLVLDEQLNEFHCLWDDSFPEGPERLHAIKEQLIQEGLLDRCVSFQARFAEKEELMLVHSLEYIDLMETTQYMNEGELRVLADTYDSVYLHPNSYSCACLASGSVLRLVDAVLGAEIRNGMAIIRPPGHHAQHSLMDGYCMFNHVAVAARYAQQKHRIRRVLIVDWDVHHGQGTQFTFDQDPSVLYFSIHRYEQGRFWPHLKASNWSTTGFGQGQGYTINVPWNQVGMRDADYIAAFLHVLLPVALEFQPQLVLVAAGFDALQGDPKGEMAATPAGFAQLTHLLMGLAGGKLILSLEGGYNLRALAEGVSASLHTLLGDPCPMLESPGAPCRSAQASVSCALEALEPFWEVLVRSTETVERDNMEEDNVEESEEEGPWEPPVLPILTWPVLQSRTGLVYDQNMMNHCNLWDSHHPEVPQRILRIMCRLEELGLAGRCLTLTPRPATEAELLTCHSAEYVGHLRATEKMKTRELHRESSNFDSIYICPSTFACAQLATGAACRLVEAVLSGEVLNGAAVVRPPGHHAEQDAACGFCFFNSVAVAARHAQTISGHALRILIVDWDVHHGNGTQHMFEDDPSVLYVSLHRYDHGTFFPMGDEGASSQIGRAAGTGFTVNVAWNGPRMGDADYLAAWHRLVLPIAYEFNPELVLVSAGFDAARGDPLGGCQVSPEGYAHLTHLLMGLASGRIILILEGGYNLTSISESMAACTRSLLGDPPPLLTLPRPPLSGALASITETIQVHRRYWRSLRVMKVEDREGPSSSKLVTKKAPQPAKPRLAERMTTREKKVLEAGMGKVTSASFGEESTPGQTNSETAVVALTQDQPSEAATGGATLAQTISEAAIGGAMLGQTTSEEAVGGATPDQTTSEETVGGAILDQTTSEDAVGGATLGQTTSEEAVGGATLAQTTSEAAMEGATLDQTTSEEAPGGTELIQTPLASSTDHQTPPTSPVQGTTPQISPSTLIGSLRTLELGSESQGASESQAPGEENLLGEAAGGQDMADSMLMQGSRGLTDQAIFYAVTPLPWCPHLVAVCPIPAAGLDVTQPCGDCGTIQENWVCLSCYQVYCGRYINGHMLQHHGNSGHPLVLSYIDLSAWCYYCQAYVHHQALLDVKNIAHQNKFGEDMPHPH

CCRF-HSB-2 [5] = assay: Potentiation of […]-induced cytotoxicity in human CCRF-HSB-2 cells assessed as reduction in cell viability at 2.5 to 5 uM incubated for 72 hrs in presence of 10 nM daunorubicin by cell-Titer-Glo luminescent cell viability assay; type: functional, cell-based; details: dose microM 2.5-5, time 72.0 hrs
How it was run: (§6)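 HSB-2 cells in RPMI 1640 with 20% FCS on a semi-automated combination platform. Test compound was fixed at 2.5 or 5 μM, alone or with chemotherapeutics and glucocorticoids dispensed at 10 nM-25 μM. Viability read by CellTiter-Glo luminescence after 72 h.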

Histone deacetylase 3 = Histone deacetylase 3 (Homo sapiens, UniProt O15379); assay: Inhibition of human recombinant HDAC3 using ZMAL (Z-Lys(Ac)-AMC) fluorogenic substrate incubated for 90 mins by fluorescence based assay; how it was run: as §1
CCRF-HSB-2 [6] = assay: Cytotoxicity in human CCRF-HSB-2 cells assessed as reduction in cell viability at 2.5 to 5 uM incubated for 72 hrs by cell-Titer-Glo luminescent cell viability assay; type: cell-based; details: ccrf-hsb-2, 72 h, dose 2.5-5 µM; how it was run: as §6
CCRF-HSB-2 [7] = assay: Potentiation of epirubicin-induced cytotoxicity in human CCRF-HSB-2 cells assessed as reduction in cell viability at 2.5 to 5 uM incubated for 72 hrs in presence of 10 nM epirubicin1 by cell-Titer-Glo luminescent cell viability assay; type: functional, cell-based; details: dose microM 2.5-5, time 72.0 hrs; how it was run: as §6
[8] = biological target: T2, Protein deacetylase HDAC6 (Homo sapiens, UniProt Q9UBN7); assay: Inhibition of human recombinant HDAC6 using ZMAL (Z-Lys(Ac)-AMC) fluorogenic substrate incubated for 90 mins by fluorescence based assay
T2 sequence (Q9UBN7 whole entry): T1 sequence (whole entry)

CCRF-HSB-2 [9] = assay: Cytotoxicity in human CCRF-HSB-2 cells assessed as reduction in cell viability incubated for 72 hrs by cell-Titer-Glo luminescent cell viability assay; type: cell-based; details: CCRF-HSB-2, 72 h; how it was run: as §5
[10] = Intrinsic clearance in human liver microsomes; type: ADME, Microsome
HL-60 [11] = assay: Potentiation of bortezomib-induced apoptosis in human HL-60 cells assessed as increase in number of late apoptotic/dead cells at 2.5 to 5 uM incubated for 24 hrs in presence of 0.6 to 1.2 nM bortezomib- by Annexin V and PI staining based FACS analysis; type: functional, cell-based; details: dose microM 2.5-5, time […]; how it was run: as §4
Histone deacetylase 8 = biological target: T3, Histone deacetylase 8 (Homo sapiens, UniProt Q9BY41); assay: Inhibition of human recombinant HDAC8 using Boc-Lys-(epsilon-Tfa)-AMC fluorogenic substrate incubated for 90 mins by fluorescence based assay; how it was run: as §2
T3 sequence (Q9BY41 whole entry): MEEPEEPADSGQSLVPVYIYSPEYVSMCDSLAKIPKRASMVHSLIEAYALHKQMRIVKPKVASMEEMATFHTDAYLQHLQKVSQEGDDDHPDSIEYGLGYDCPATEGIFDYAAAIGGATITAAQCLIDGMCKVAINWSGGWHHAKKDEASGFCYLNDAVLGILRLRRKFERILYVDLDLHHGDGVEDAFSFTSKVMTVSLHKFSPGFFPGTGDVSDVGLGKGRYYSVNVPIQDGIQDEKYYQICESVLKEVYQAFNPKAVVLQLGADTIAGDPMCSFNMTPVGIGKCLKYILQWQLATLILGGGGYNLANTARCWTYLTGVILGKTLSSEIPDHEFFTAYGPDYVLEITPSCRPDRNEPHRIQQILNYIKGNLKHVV

TALL-1 = assay: Cytotoxicity in human TALL-1 cells assessed as reduction in cell viability incubated for 72 hrs by cell-Titer-Glo luminescent cell viability assay; type: cell-based; details: TALL-1, 72 h; how it was run: as §5

Chain of Histone deacetylase 1 (Q13547 whole entry): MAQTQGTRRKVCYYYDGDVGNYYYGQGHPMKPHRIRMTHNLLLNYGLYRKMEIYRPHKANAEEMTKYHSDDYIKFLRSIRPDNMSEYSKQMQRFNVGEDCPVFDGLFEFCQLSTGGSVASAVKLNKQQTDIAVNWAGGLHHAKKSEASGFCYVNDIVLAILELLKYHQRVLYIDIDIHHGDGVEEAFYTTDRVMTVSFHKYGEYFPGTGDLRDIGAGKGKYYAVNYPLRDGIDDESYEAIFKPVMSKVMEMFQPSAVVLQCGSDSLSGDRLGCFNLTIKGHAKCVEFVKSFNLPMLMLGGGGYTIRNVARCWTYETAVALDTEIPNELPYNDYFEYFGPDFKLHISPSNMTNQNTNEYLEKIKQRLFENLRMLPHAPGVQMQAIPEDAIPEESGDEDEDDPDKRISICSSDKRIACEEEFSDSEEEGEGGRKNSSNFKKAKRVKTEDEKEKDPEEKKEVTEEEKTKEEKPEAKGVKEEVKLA
Chain of Histone deacetylase 4 (P56524 whole entry): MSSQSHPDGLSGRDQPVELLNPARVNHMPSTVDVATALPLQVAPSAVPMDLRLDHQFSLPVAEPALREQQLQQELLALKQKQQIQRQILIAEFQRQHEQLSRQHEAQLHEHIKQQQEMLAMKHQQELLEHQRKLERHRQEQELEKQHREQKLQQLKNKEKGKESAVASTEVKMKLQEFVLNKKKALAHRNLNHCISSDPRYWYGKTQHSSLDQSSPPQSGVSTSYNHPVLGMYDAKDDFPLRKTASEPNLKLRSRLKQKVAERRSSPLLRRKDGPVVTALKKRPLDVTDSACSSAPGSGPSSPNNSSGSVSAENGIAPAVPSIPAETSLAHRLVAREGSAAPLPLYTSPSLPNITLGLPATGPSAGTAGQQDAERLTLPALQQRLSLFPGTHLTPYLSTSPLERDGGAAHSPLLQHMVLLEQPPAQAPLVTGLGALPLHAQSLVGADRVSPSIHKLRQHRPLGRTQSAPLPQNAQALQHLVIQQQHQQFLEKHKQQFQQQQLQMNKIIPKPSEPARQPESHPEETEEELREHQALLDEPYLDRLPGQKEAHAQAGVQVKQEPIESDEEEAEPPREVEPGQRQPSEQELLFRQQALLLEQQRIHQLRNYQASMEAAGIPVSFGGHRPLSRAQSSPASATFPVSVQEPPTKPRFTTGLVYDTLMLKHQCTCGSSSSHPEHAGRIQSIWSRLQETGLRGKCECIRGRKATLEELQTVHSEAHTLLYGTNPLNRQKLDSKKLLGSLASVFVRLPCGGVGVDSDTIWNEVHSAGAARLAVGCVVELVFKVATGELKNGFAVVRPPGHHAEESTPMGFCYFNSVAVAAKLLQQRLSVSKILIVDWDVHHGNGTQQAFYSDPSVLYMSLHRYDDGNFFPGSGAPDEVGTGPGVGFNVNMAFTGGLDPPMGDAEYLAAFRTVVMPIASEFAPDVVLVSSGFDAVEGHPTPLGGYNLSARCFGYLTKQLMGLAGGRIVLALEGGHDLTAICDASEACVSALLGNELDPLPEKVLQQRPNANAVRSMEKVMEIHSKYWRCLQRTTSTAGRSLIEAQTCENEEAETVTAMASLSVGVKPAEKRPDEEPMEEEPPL
Chain of Histone deacetylase 2 (Q92769 whole entry): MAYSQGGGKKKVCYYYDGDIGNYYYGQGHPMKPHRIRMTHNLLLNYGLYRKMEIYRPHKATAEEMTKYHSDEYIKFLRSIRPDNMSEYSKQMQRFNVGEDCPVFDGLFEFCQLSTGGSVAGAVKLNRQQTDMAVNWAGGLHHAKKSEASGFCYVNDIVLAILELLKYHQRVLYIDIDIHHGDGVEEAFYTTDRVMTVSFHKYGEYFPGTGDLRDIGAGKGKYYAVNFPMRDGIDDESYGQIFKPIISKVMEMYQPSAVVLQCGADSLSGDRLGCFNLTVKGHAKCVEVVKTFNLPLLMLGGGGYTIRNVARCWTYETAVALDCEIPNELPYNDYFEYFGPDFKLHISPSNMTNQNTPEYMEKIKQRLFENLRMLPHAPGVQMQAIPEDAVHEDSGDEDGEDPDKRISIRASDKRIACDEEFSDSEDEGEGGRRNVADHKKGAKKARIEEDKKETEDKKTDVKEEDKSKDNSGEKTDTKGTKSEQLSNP
Chain of Histone deacetylase 3 (O15379 whole entry): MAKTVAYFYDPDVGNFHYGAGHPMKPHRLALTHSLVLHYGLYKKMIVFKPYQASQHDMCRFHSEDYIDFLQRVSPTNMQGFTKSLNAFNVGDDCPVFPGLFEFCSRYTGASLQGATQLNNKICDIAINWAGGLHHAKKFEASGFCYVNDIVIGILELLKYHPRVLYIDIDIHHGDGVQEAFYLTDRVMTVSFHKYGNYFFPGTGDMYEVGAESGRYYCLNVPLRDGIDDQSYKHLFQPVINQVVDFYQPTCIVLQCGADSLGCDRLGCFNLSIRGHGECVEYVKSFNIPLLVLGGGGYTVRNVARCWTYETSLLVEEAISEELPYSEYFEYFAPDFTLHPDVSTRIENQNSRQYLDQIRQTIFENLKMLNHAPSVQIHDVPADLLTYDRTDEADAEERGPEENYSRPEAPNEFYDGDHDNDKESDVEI

| SMILES | IC50 (Histone deacetylase 1) [nM] | IC50 [8] [nM] | other results |
| --- | --- | --- | --- |
| O=C(NO)c1ccc(CN(Cc2nnnn2Cc2ccccc2)C(=O)c2ccccc2C(F)(F)F)cc1 | 5180 | 30 | inhibition [1]: inactive; IC50 (Histone deacetylase 2): 2260 nM; IC50 (Histone deacetylase 4): 55400 nM; IC50 (MOLT-4): 42400 nM; CLint [2]: 26 µL/min/mg; Activity (HL-60 [3]): Non-Toxic; IC50 (K562): 41600 nM; IC50 (Jurkat): 32100 nM; IC50 (SUP-B15): 22500 nM; inhibition [4]: Active; Activity (CCRF-HSB-2 [5]): Active; IC50 (Histone deacetylase 3): 8480 nM; Activity (CCRF-HSB-2 [6]): Non-Toxic; Activity (CCRF-HSB-2 [7]): Active; IC50 (CCRF-HSB-2 [9]): 51800 nM; CLint [10]: 30 µL/min/mg; Activity (HL-60 [11]): Active; IC50 (Histone deacetylase 8): 14700 nM; IC50 (TALL-1): 49400 nM |
| CC(C)(C)n1nnnc1CNCc1ccc(C(=O)NO)cc1 | 8240 | 330 | – |
| CCCCC(NCc1ccc(C(=O)NO)cc1)c1nnnn1Cc1ccccc1 (stereo not drawn) | 2010 | 120 | – |
| O=C(NO)c1ccc(CNC(c2ccccc2)c2nnnn2Cc2ccccc2)cc1 (stereo not drawn) | 3370 | 100 | – |
| O=C(NO)c1ccc(CNCc2nnnn2Cc2ccccc2)cc1 | 2450 | 100 | – |
| CC(C)c1ccc(C(=O)N(Cc2ccc(C(=O)NO)cc2)Cc2nnnn2Cc2ccccc2)cc1 | 1780 | 320 | – |

The next lines start with results.

| IC50 (Histone deacetylase 1) [nM] | IC50 [8] [nM] | SMILES | other results |
| --- | --- | --- | --- |
| 1240 | 30 | O=C(NO)c1ccc(CN(Cc2nnnn2Cc2ccccc2)C(=O)c2ccccc2)cc1 | – |
| 2370 | 70 | O=C(NO)c1ccc(CN(Cc2nnnn2C2CCCCC2)C(=O)c2ccccc2)cc1 | – |
| 2060 | 120 | O=C(NO)c1ccc(CNCc2nnnn2C2CCCCC2)cc1 | – |
| 900 | 80 | Cc1cc(C)cc(C(=O)N(Cc2ccc(C(=O)NO)cc2)Cc2nnnn2Cc2ccccc2)c1 | – |
| 3030 | 60 | Cc1ccccc1C(=O)N(Cc1ccc(C(=O)NO)cc1)Cc1nnnn1C1CCCCC1 | – |
| 4060 | 120 | O=C(NO)c1ccc(CNC(c2ccccc2)c2nnnn2C2CCCCC2)cc1 (stereo not drawn) | – |
